Source: ChEMBL document CHEMBL5154850, “A platform for the rapid synthesis of proteolysis targeting chimeras (Rapid-TAC) under miniaturized conditions” (Eur J Med Chem, 2022)
The source made the active and inactive calls. The calls are words filed in the database; no cut-off is given here.

Legend:
[1] = target: T1, von Hippel-Lindau disease tumor suppressor/Androgen receptor (Homo sapiens, UniProt P10275+P40337); experiment: PROTAC activity at VHL/AR in human LNCaP cells assessed as induction of AR degradation at 1 to 10 uM measured after 16 hrs by western blot analysis; type: cell-based; settings: dose 1-10 µM
Outline: (§1)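 LNCaP cells kept in RPMI with 10% FBS, 1% HEPES, 1% sodium pyruvate and 1% penicillin/streptomycin at 37 °C, 5% CO2, then exposed to PROTACs for 16 h. Lysis in RIPA buffer with protease inhibitors and 1 mM PMSF. BCA-equalized protein run on 7.5% SDS-PAGE, blocked in 5% milk/TBS-T, anti-AR primary overnight at 4 °C, β-actin loading control, HRP secondary 1 h, chemiluminescent imaging.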
Target sequence in this assay (P10275 whole entry, looked up): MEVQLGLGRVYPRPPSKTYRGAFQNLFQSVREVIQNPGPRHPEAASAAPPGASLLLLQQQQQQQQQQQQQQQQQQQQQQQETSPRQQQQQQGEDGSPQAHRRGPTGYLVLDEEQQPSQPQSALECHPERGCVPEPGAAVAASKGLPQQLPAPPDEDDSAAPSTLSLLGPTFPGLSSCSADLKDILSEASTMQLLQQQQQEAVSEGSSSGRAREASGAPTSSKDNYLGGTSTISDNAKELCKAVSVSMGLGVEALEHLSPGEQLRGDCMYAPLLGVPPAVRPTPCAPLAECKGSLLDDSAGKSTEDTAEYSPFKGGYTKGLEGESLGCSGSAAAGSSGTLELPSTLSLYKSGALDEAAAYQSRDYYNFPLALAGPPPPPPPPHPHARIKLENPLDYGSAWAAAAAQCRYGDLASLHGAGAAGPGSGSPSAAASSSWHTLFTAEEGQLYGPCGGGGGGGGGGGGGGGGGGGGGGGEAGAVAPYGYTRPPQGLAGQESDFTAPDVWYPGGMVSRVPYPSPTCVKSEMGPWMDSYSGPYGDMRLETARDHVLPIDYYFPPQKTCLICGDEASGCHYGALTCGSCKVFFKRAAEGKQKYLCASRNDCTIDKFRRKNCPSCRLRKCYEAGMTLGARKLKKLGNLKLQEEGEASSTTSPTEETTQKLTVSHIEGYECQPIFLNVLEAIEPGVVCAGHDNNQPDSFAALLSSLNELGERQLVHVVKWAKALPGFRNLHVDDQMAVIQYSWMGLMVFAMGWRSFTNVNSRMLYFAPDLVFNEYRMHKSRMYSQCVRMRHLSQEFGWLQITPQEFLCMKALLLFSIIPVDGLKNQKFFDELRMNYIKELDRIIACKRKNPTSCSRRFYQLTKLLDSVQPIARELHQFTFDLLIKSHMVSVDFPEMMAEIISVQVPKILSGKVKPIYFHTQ
Target sequence in this assay (P40337 whole entry, looked up): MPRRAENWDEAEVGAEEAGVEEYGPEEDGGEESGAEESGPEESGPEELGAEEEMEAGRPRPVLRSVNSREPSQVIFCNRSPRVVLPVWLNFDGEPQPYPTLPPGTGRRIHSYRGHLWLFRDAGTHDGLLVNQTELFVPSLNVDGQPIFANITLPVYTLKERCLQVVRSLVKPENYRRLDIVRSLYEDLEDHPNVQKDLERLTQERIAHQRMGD

[2] = target: T2, von Hippel-Lindau disease tumor suppressor/Bromodomain-containing protein 4 (Homo sapiens, UniProt O60885+P40337); experiment: PROTAC activity at VHL/BRD4 in human MV4-11 cells assessed as induction of BRD4 degradation at 3 to 100 nM measured after 12 hrs by western blot analysis; settings: dose 3-100 nM
[3] = target: T2, von Hippel-Lindau disease tumor suppressor/Bromodomain-containing protein 4; experiment: PROTAC activity at VHL/BRD4 in human MV4-11 cells assessed as induction of BRD4 degradation measured after 12 hrs by western blot analysis
[4] = target: T1, von Hippel-Lindau disease tumor suppressor/Androgen receptor; experiment: PROTAC activity at VHL/AR in human LNCaP cells assessed as induction of AR degradation at 0.01 to 1 uM measured after 16 hrs by western blot analysis; type: cell-based; settings: dose 0.1-10 µM, in the assay text read “0.1 to 10 uM” for “0.01 to 1 uM”; outline: as §1
Target sequence in this assay (P10275 whole entry, looked up): as the sequence (P10275 whole entry, looked up) above
Target sequence in this assay (P40337 whole entry, looked up): as the sequence (P40337 whole entry, looked up) above

[5] = target: T2, von Hippel-Lindau disease tumor suppressor/Bromodomain-containing protein 4; experiment: PROTAC activity at VHL/BRD4 in human MV4-11 cells assessed as induction of BRD4 degradation at 1 uM measured after 24 hrs by western blot analysis; type: cell-based
Outline: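 MV-4-11 cells grown in IMDM with 10% FBS and 1% penicillin/streptomycin at 37 °C, 5% CO2. Library screen at 1 and 10 μM for 24 h; follow-up at 100, 30, 10 and 3 nM and dose response for 12 h. RIPA lysates, BCA-normalized, 7.5% SDS-PAGE, anti-BRD4 overnight at 4 °C, β-actin control, HRP-secondary chemiluminescence.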

[6] = target: T1, von Hippel-Lindau disease tumor suppressor/Androgen receptor; experiment: PROTAC activity at VHL/AR in human LNCaP cells assessed as induction of AR degradation at 10 uM measured after 16 hrs by western blot analysis relative to control; type: cell-based; outline: as §1
Target sequence in this assay (P10275 whole entry, looked up): as the sequence (P10275 whole entry, looked up) above
Target sequence in this assay (P40337 whole entry, looked up): as the sequence (P40337 whole entry, looked up) above

[7] = target: T1, von Hippel-Lindau disease tumor suppressor/Androgen receptor; experiment: PROTAC activity at VHL/AR in human LNCaP cells assessed as reduction in AR level at 100 nM measured after 6 hrs by western blot analysis; type: cell-based
Outline: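 AR time-course blot in LNCaP cells (RPMI, 10% FBS, 37 °C, 5% CO2) with degrader at 100 nM over varied exposure times. Lysates in RIPA with protease inhibitors, equal protein by BCA, 7.5% SDS-PAGE, anti-AR overnight at 4 °C, β-actin loading reference, HRP detection.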
Target sequence in this assay (P10275 whole entry, looked up): as the sequence (P10275 whole entry, looked up) above
Target sequence in this assay (P40337 whole entry, looked up): as the sequence (P40337 whole entry, looked up) above

[8] = target: T1, von Hippel-Lindau disease tumor suppressor/Androgen receptor; experiment: PROTAC activity at VHL/AR in human LNCaP cells assessed as induction of AR degradation measured after 16 hrs by western blot analysis; type: cell-based; outline: as §1
Target sequence in this assay (P10275 whole entry): as the sequence (P10275 whole entry, looked up) above
Target sequence in this assay (P40337 whole entry): as the sequence (P40337 whole entry, looked up) above

[9] = target: T1, von Hippel-Lindau disease tumor suppressor/Androgen receptor; experiment: PROTAC activity at VHL/AR in human LNCaP cells assessed as induction of AR degradation at 1 uM measured after 16 hrs by western blot analysis relative to control; type: cell-based; outline: as §1
Target sequence in this assay (P10275 whole entry, looked up): as the sequence (P10275 whole entry, looked up) above
Target sequence in this assay (P40337 whole entry, looked up): as the sequence (P40337 whole entry, looked up) above

T2 sequence (P40337 whole entry, looked up, other chains not shown): as the sequence (P40337 whole entry, looked up) above

Activity [1]	SMILES	other results
Active	CC1(C)[C@H](NC(=O)c2ccc3c(c2)CN(C2CCC(=O)NC2=O)C3=O)C(C)(C)[C@H]1Oc1ccc(C#N)c(Cl)c1 (some centres not stated)	
	Cc1ncsc1-c1ccc(CNC(=O)[C@@H]2C[C@@H](O)CN2C(=O)[C@@H](NC(=O)CCCCN2Cc3cc(NC(=O)C[C@@H]4N=C(c5ccc(Cl)cc5)c5c(sc(C)c5C)-n5c(C)nnc54)ccc3C2=O)C(C)(C)C)cc1	Activity [2]: Active; DC50 [3]: 8.9 nM
	Cc1ncsc1-c1ccc(CNC(=O)[C@@H]2C[C@@H](O)CN2C(=O)[C@@H](NC(=O)CCCCCCCN2Cc3cc(C(=O)N[C@H]4C(C)(C)[C@H](Oc5ccc(C#N)c(Cl)c5)C4(C)C)ccc3C2=O)C(C)(C)C)cc1	Activity [4]: Active
	Cc1ncsc1-c1ccc(CNC(=O)[C@@H]2C[C@@H](O)CN2C(=O)[C@@H](NC(=O)CCCCCCCNC(=O)c2ccc(C(=O)N[C@H]3C(C)(C)[C@H](Oc4ccc(C#N)c(Cl)c4)C3(C)C)cc2)C(C)(C)C)cc1	Activity [4]: Active
Active	Cc1ncsc1-c1ccc(CNC(=O)[C@@H]2C[C@@H](O)CN2C(=O)[C@@H](NC(=O)COCCOCCN2Cc3cc(C(=O)N[C@H]4C(C)(C)[C@H](Oc5ccc(C#N)c(Cl)c5)C4(C)C)ccc3C2=O)C(C)(C)C)cc1	
Active	Cc1ncsc1-c1ccc(CNC(=O)[C@@H]2C[C@@H](O)CN2C(=O)[C@@H](NC(=O)CCN2Cc3cc(C(=O)N[C@H]4C(C)(C)[C@H](Oc5ccc(C#N)c(Cl)c5)C4(C)C)ccc3C2=O)C(C)(C)C)cc1	
Active	Cc1ncsc1-c1ccc(CNC(=O)[C@@H]2C[C@@H](O)CN2C(=O)[C@@H](NC(=O)COCCOCCOCCN2Cc3cc(C(=O)N[C@H]4C(C)(C)[C@H](Oc5ccc(C#N)c(Cl)c5)C4(C)C)ccc3C2=O)C(C)(C)C)cc1	
Active	Cc1ncsc1-c1ccc(CNC(=O)[C@@H]2C[C@@H](O)CN2C(=O)[C@@H](NC(=O)CCCCN2Cc3cc(C(=O)N[C@H]4C(C)(C)[C@H](Oc5ccc(C#N)c(Cl)c5)C4(C)C)ccc3C2=O)C(C)(C)C)cc1	
Active	Cc1ncsc1-c1ccc(CNC(=O)[C@@H]2C[C@@H](O)CN2C(=O)[C@@H](NC(=O)CCCCCCCCN2Cc3cc(C(=O)N[C@H]4C(C)(C)[C@H](Oc5ccc(C#N)c(Cl)c5)C4(C)C)ccc3C2=O)C(C)(C)C)cc1	
Active	Cc1ncsc1-c1ccc(CNC(=O)[C@@H]2C[C@@H](O)CN2C(=O)[C@@H](NC(=O)CCCCCN2Cc3cc(C(=O)N[C@H]4C(C)(C)[C@H](Oc5ccc(C#N)c(Cl)c5)C4(C)C)ccc3C2=O)C(C)(C)C)cc1	
Active	Cc1ncsc1-c1ccc(CNC(=O)[C@@H]2C[C@@H](O)CN2C(=O)[C@@H](NC(=O)CCCCCCCCCCN2Cc3cc(C(=O)N[C@H]4C(C)(C)[C@H](Oc5ccc(C#N)c(Cl)c5)C4(C)C)ccc3C2=O)C(C)(C)C)cc1	
Active	Cc1ncsc1-c1ccc(CNC(=O)[C@@H]2C[C@@H](O)CN2C(=O)[C@@H](NC(=O)COCCN2Cc3cc(C(=O)N[C@H]4C(C)(C)[C@H](Oc5ccc(C#N)c(Cl)c5)C4(C)C)ccc3C2=O)C(C)(C)C)cc1	
	Cc1ncsc1-c1ccc(CNC(=O)[C@@H]2C[C@@H](O)CN2C(=O)[C@@H](NC(=O)CCCCN2Cc3ccc(NC(=O)C[C@@H]4N=C(c5ccc(Cl)cc5)c5c(sc(C)c5C)-n5c(C)nnc54)cc3C2=O)C(C)(C)C)cc1	Activity [5]: Active
Active	Cc1ncsc1-c1ccc(CNC(=O)[C@@H]2C[C@@H](O)CN2C(=O)[C@@H](NC(=O)CCCCCCCN2Cc3ccc(C(=O)N[C@H]4C(C)(C)[C@H](Oc5ccc(C#N)c(Cl)c5)C4(C)C)cc3C2=O)C(C)(C)C)cc1	Activity [6]: 40%; Activity [7]: Active; DC50 [8]: 41.9 nM; Activity [4]: Active; Activity [9]: 73%
Active	Cc1ncsc1-c1ccc(CNC(=O)[C@@H]2C[C@@H](O)CN2C(=O)[C@@H](NC(=O)COCCOCCOCCOCCN2Cc3cc(C(=O)N[C@H]4C(C)(C)[C@H](Oc5ccc(C#N)c(Cl)c5)C4(C)C)ccc3C2=O)C(C)(C)C)cc1	
Active	Cc1ncsc1-c1ccc(CNC(=O)[C@@H]2C[C@@H](O)CN2C(=O)[C@@H](NC(=O)CCCCCCN2Cc3cc(C(=O)N[C@H]4C(C)(C)[C@H](Oc5ccc(C#N)c(Cl)c5)C4(C)C)ccc3C2=O)C(C)(C)C)cc1	
